Assays:
Type in all cases: functional
[1] = test system: Human immunodeficiency virus 1; test: Antiviral activity against HIV-1 subtype CRF02_AG V022808 infected in human MT4 cells assessed as inhibition of viral replication relative to HIV-1 3B
Outline: (§1)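 MT-4 cells (3 x 10^4/well) infected with site-directed mutants or recombinant clinical isolates (200 TCID50/well) with drug, cultured 3 to 5 days. Viability read by MTT colorimetric antivirogram assay. IC50 by nonlinear regression; fold change = IC50 for the test isolate / IC50 for wild-type HIV-1 IIIB tested in parallel (mean or median).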

[2] = test system: Human immunodeficiency virus 1; test: Antiviral activity against HIV-1 subtype CRF02_AG V022825 infected in human MT4 cells assessed as inhibition of viral replication relative to HIV-1 3B; outline: as §1
[3] = test system: Human immunodeficiency virus 1; test: Antiviral activity against HIV-1 subtype CRF02_AG V022826 infected in human MT4 cells assessed as inhibition of viral replication relative to HIV-1 3B; outline: as §1
[4] = test system: Human immunodeficiency virus 1; test: Antiviral activity against HIV-1 subtype CRF02_AG V022830 infected in human MT4 cells assessed as inhibition of viral replication relative to HIV-1 3B; outline: as §1
[5] = test system: Human immunodeficiency virus 1; test: Antiviral activity against HIV-1 subtype CRF01_AE V022821 infected in human MT4 cells assessed as inhibition of viral replication relative to HIV-1 3B
Outline: (§2)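 Recombinant clinical HIV-1 isolates (200 TCID50/well) were tested in MT-4 cells (3 x 10^4/well) over 3–5 days, with an MTT viability read-out. IC50 was fitted by nonlinear regression. Fold change is the isolate IC50 divided by the HIV-1IIIB IC50, tested in parallel.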

[6] = test system: Human immunodeficiency virus 1; test: Antiviral activity against HIV-1 subtype CRF01_AE V022822 infected in human MT4 cells assessed as inhibition of viral replication relative to HIV-1 3B; outline: as §1
[7] = test system: Human immunodeficiency virus 1; test: Antiviral activity against HIV-1 subtype CRF01_AE V029521 infected in human MT4 cells assessed as inhibition of viral replication relative to HIV-1 3B; outline: as §2
[8] = test system: Human immunodeficiency virus 1; test: Antiviral activity against HIV-1 subtype CRF01_AE V029525 infected in human MT4 cells assessed as inhibition of viral replication relative to HIV-1 3B; outline: as §2
[9] = test system: Human immunodeficiency virus 1; test: Antiviral activity against HIV-1 subtype B V022807 infected in human MT4 cells assessed as inhibition of viral replication relative to HIV-1 3B; outline: as §2
[10] = test system: Human immunodeficiency virus 1; test: Antiviral activity against HIV-1 subtype B V022809 infected in human MT4 cells assessed as inhibition of viral replication relative to HIV-1 3B; outline: as §1
[11] = test system: Human immunodeficiency virus 1; test: Antiviral activity against HIV-1 subtype B V022810 harboring NNRTI A98S andK101R mutant infected in human MT4 cells assessed as inhibition of viral replication relative to HIV-1 3B; outline: as §1
[12] = test system: Human immunodeficiency virus 1; test: Antiviral activity against HIV-1 subtype B V022811 infected in human MT4 cells assessed as inhibition of viral replication relative to HIV-1 3B; outline: as §2
[13] = test system: Human immunodeficiency virus 1; test: Antiviral activity against HIV-1 subtype B V022812 harboring NNRTI V179I mutant infected in human MT4 cells assessed as inhibition of viral replication relative to HIV-1 3B; outline: as §1
[14] = test system: Human immunodeficiency virus 1; test: Antiviral activity against HIV-1 subtype B V022813 infected in human MT4 cells assessed as inhibition of viral replication relative to HIV-1 3B; outline: as §1
[15] = test system: Human immunodeficiency virus 1; test: Antiviral activity against HIV-1 subtype B V022814 infected in human MT4 cells assessed as inhibition of viral replication relative to HIV-1 3B; outline: as §1
[16] = test system: Human immunodeficiency virus 1; test: Antiviral activity against HIV-1 subtype B V022815 infected in human MT4 cells assessed as inhibition of viral replication relative to HIV-1 3B; outline: as §2
[17] = test system: Human immunodeficiency virus 1; test: Antiviral activity against HIV-1 subtype C V022816 infected in human MT4 cells assessed as inhibition of viral replication relative to HIV-1 3B; outline: as §2
[18] = test system: Human immunodeficiency virus 1; test: Antiviral activity against HIV-1 subtype C V022829 infected in human MT4 cells assessed as inhibition of viral replication relative to HIV-1 3B; outline: as §1
[19] = test system: Human immunodeficiency virus 1; test: Antiviral activity against HIV-1 subtype C V022831 infected in human MT4 cells assessed as inhibition of viral replication relative to HIV-1 3B; outline: as §1
[20] = test system: Human immunodeficiency virus 1; test: Antiviral activity against HIV-1 subtype D V022832 infected in human MT4 cells assessed as inhibition of viral replication relative to HIV-1 3B; outline: as §1
[21] = test system: Human immunodeficiency virus 1; test: Antiviral activity against HIV-1 subtype D V022818 infected in human MT4 cells assessed as inhibition of viral replication relative to HIV-1 3B; outline: as §1
[22] = test system: Human immunodeficiency virus 1; test: Antiviral activity against HIV-1 subtype D V022819 infected in human MT4 cells assessed as inhibition of viral replication relative to HIV-1 3B; outline: as §1
[23] = test system: Human immunodeficiency virus 1; test: Antiviral activity against HIV-1 subtype CRF05_DF V022823 infected in human MT4 cells assessed as inhibition of viral replication relative to HIV-1 3B; outline: as §1
[24] = test system: Human immunodeficiency virus 1; test: Antiviral activity against HIV-1 subtype CRF05_DF V022824 harboring NNRTI V106I mutant infected in human MT4 cells assessed as inhibition of viral replication relative to HIV-1 3B; outline: as §1
[25] = test system: Human immunodeficiency virus 1; test: Antiviral activity against HIV-1 subtype CRF05_DF V022833 harboring NNRTI V179I mutant infected in human MT4 cells assessed as inhibition of viral replication relative to HIV-1 3B; outline: as §1
[26] = test system: Human immunodeficiency virus 1; test: Antiviral activity against HIV-1 subtype H V022827 harboring NNRTI V179I mutant infected in human MT4 cells assessed as inhibition of viral replication relative to HIV-1 3B; outline: as §1
[27] = test system: Human immunodeficiency virus 1; test: Antiviral activity against HIV-1 subtype H V022828 harboring NNRTI K101Q and V179I mutant infected in human MT4 cells assessed as inhibition of viral replication relative to HIV-1 3B; outline: as §1
[28] = test system: Human immunodeficiency virus 1; test: Antiviral activity against HIV-1 subtype H V029523 harboring NNRTI K101Q and V179I mutant infected in human MT4 cells assessed as inhibition of viral replication relative to HIV-1 3B; outline: as §1
[29] = test system: Human immunodeficiency virus 1; test: Antiviral activity against HIV-1 subtype O V029524 harboring NNRTI A98G, V179E and Y181C mutant infected in human MT4 cells assessed as inhibition of viral replication relative to HIV-1 3B; outline: as §1
[30] = test system: Human immunodeficiency virus 1; test: Antiviral activity against HIV-1 SM002 harboring NNTRI 181C mutant infected in human MT4 cells assessed as inhibition of viral replication relative to HIV-1 3B; outline: as §1
[31] = test system: Human immunodeficiency virus 1; test: Antiviral activity against HIV-1 SM007 harboring NNTRI 103N mutant infected in human MT4 cells assessed as inhibition of viral replication relative to HIV-1 3B; outline: as §1
[32] = test system: Human immunodeficiency virus 1; test: Antiviral activity against HIV-1 SM012 harboring NNTRI 108I mutant infected in human MT4 cells assessed as inhibition of viral replication relative to HIV-1 3B; outline: as §1
[33] = test system: Human immunodeficiency virus 1; test: Antiviral activity against HIV-1 SM024 harboring NNTRI 190A mutant infected in human MT4 cells assessed as inhibition of viral replication relative to HIV-1 3B; outline: as §1
[34] = test system: Human immunodeficiency virus 1; test: Antiviral activity against HIV-1 SM026 harboring NNTRI 103N and 181C mutant infected in human MT4 cells assessed as inhibition of viral replication relative to HIV-1 3B; outline: as §1
[35] = test system: Human immunodeficiency virus 1; test: Antiviral activity against HIV-1 SM030 harboring NNTRI 100I mutant infected in human MT4 cells assessed as inhibition of viral replication relative to HIV-1 3B; outline: as §1
[36] = test system: Human immunodeficiency virus 1; test: Antiviral activity against HIV-1 SM034 harboring NNTRI 188L mutant infected in human MT4 cells assessed as inhibition of viral replication relative to HIV-1 3B; outline: as §1
[37] = test system: Human immunodeficiency virus 1; test: Antiviral activity against HIV-1 SM051 harboring NNTRI 100I and 103N mutant infected in human MT4 cells assessed as inhibition of viral replication relative to HIV-1 3B; outline: as §1
[38] = test system: Human immunodeficiency virus 1; test: Antiviral activity against HIV-1 SM052 harboring NNTRI 101E and 103N mutant infected in human MT4 cells assessed as inhibition of viral replication relative to HIV-1 3B; outline: as §1
[39] = test system: Human immunodeficiency virus 1; test: Antiviral activity against HIV-1 SM058 harboring NNTRI 227L and 106A mutant infected in human MT4 cells assessed as inhibition of viral replication relative to HIV-1 3B; outline: as §1

CC(C)Nc1cccnc1N1CCN(C(=O)c2cc3cc(NS(C)(=O)=O)ccc3[nH]2)CC1 [DELAVIRDINE]
Ratio IC50 [1]: 0.6 | Ratio IC50 [2]: 1.9 | Ratio IC50 [3]: 1.3 | Ratio IC50 [4]: 0.9 | Ratio IC50 [5]: 2.3 | Ratio IC50 [6]: 2.7 | Ratio IC50 [7]: 4.4 | Ratio IC50 [8]: 20 | Ratio IC50 [9]: 3.6 | Ratio IC50 [10]: 2.6 | Ratio IC50 [11]: 2.7 | Ratio IC50 [12]: 3.7 | Ratio IC50 [13]: 6 | Ratio IC50 [14]: 0.7 | Ratio IC50 [15]: 1.9 | Ratio IC50 [16]: 4.9 | Ratio IC50 [17]: 5.3 | Ratio IC50 [18]: 2.7 | Ratio IC50 [19]: 2.6 | Ratio IC50 [20]: 1.1 | Ratio IC50 [21]: 0.9 | Ratio IC50 [22]: 2.3 | Ratio IC50 [23]: 0.6 | Ratio IC50 [24]: 1.3 | Ratio IC50 [25]: 0.6 | Ratio IC50 [26]: 0.3 | Ratio IC50 [27]: 2 | Ratio IC50 [28]: 2.6 | Ratio IC50 [29]: 140 | Ratio IC50 [30]: 83 | Ratio IC50 [31]: 105 | Ratio IC50 [32]: 2 | Ratio IC50 [33]: 2 | Ratio IC50 [34]: 621 | Ratio IC50 [35]: 215 | Ratio IC50 [36]: 12 | Ratio IC50 [37]: 621 | Ratio IC50 [38]: 90 | Ratio IC50 [39]: 10

— ChEMBL document CHEMBL1671644, “Inhibition of human immunodeficiency virus type 1 infection by the candidate microbicide dapivirine, a nonnucleoside reverse transcriptase inhibitor” (Antimicrob Agents Chemother, 2009)
